What was measured:
A2780 [1] = experiment: Cytotoxicity against human A2780 cells after 72 hrs by sulforhodamine B assay; format: functional, cell-based; conditions: A2780, 72 h
How it was run: (§1)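 Cells seeded (A2780 2000, H460 1500, GLC-4 1500 per well), incubated 24 h at 37 °C, 5% CO₂. Compounds from DMSO diluted in saline, tested over 0.001 to 10 range. 24 h exposure, two PBS washes, then 72 h in drug-free medium. Viability by SRB; IC50 from survival-versus-concentration curve against untreated control.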

NCI-H460 = experiment: Cytotoxicity against human NCI-H460 cells after 72 hrs by sulforhodamine B assay; format: functional, cell-based; conditions: NCI-H460, 72 h; how it was run: as §1
[2] = Cytotoxicity against human GLC4 cells after 72 hrs by sulforhodamine B assay; format: functional, cell-based; conditions: GLC4, 72 h; how it was run: as §1
A2780 [3] = experiment: Ratio of IC50 for edotecarin to compound IC50 for human A2780 cells after 72 hrs by sulforhodamine B assay; format: functional
A2780 [4] = experiment: Antitumor activity against human A2780 cells xenografted in athymic harlan mouse assessed as tumor volume inhibition at 90 mg/kg, […] Q4D for 4 weeks; format: functional; conditions: A2780, 672 h
How it was run: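 Female athymic nude mice, 6–8 weeks old, five per group, implanted s.c. in right flank with A2780 cells (10 × 10⁶ cells/flank in 0.2 ml 0.9% NaCl). Treatment began at tumours approximately 50 mm³. Compound dissolved in sterile water, diluted in saline, given i.v. q4dx4 at 10 ml/kg. Calliper length/width; TV = width² × length/2. TVI versus controls at nadir of treated group; deaths recorded.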

Mus musculus = experiment: Toxicity in athymic Harlan mouse xenografted with human A2780 cells assessed as mortality at 90 mg/kg, iv administered Q4D for 4 weeks; format: organism-based; parameters: dose 90 mg/kg, route intravenous; conditions: in vivo, 672 h
How it was run: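 Female athymic nude mice (6–8 weeks old, five per group) received 10 × 10⁶ A2780 cells s.c. in the right flank, suspended in 0.9% NaCl. Dosing began at tumours of about 50 mm³. The drug was dissolved in sterile water for injection, diluted in saline just before use, and given i.v. q4dx4 (twice weekly) at 10 ml/kg. Read-out was deaths out of total mice.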

| Compound | IC50 (A2780 [1]) [µM] | IC50 (NCI-H460) [µM] | IC50 [2] [µM] | Ratio IC50 (A2780 [3]) | inhibition in vivo at 90 mg/kg (A2780 [4]) [%] | Activity (Mus musculus) |
| --- | --- | --- | --- | --- | --- | --- |
| COCC(COC)NN1C(=O)c2c(c3c4ccc(O)cc4n([C@@H]4O[C@H](CO)[C@@H](O)[C@H](O)[C@H]4O)c3c3[nH]c4cc(O)ccc4c23)C1=O | 0.0127 | > 0.125 | 0.0038 |  |  |  |
| O=C1c2c(c3c4ccc(O)cc4n([C@@H]4O[C@H](CO)[C@@H](O)[C@H](O)[C@H]4O)c3c3[nH]c4cc(O)ccc4c23)C(=O)N1NC1COCOC1 | 0.0007 | > 0.25 | 0.0007 | 10 | 99.7 | Non-toxic |
| O=C1c2c(c3c4ccc(O)cc4n([C@@H]4O[C@H](CO)[C@@H](O)[C@H](O)[C@H]4O)c3c3[nH]c4cc(O)ccc4c23)C(=O)N1N1CCOCC1 | 0.054 | > 1 | 0.09 |  |  |  |
| O=C1c2c(c3c4ccc(O)cc4n([C@@H]4O[C@H](CO)[C@@H](O)[C@H](O)[C@H]4O)c3c3[nH]c4cc(O)ccc4c23)C(=O)N1NCC1COCO1 (some centres not stated) | 0.0017 | > 1 | 0.0008 | 3 |  |  |
| O=C1c2c(c3c4ccc(O)cc4n([C@@H]4O[C@H](CO)[C@@H](O)[C@H](O)[C@H]4O)c3c3[nH]c4cc(O)ccc4c23)C(=O)N1NC1C(O)CCCC1O (some centres not stated) | 0.09 | > 0.25 | 0.101 |  |  |  |
| CC[C@@]1(O)C(=O)OCc2c1cc1n(c2=O)Cc2cc3ccccc3nc2-1 [CAMPTOTHECIN] | 0.007 | 0.005 | 0.01 |  |  |  |
| O=C1c2c(c3c4ccc(O)cc4n([C@@H]4O[C@H](CO)[C@@H](O)[C@H](O)[C@H]4O)c3c3[nH]c4cc(O)ccc4c23)C(=O)N1NC(CO)CO [EDOTECARIN] | 0.0065 | 0.193 | 0.0008 |  | 99.8 | Non-toxic |

Reference: ChEMBL document CHEMBL2057097, “Synthesis and biological evaluation of rebeccamycin analogues modified at the imide moiety” (Bioorg Med Chem Lett, 2012)
